According to ChEMBL document CHEMBL1121485, “Antiestrogens. Synthesis and evaluation of mammary tumor inhibiting activity of 1,1,2,2-tetraalkyl-1,2 -diphenylethanes” (1980):

Experiments:
[1] = biological target: T1, Estrogen receptor (Bos taurus) (UniProt Q9XSB5+P49884); experiment: Association constant for Estrogen receptor; assay type: protein assay
[2] = biological target: T1, Estrogen receptor (Bos taurus); experiment: Relative binding affinity for Estrogen receptor compared to 17-beta-estradiol; assay type: protein assay
[3] = biological target: T2, Estrogen receptor (Mus musculus) (UniProt O08537+P19785); experiment: Uterotrophic effect in mice as uterus dry weight(mg) compared to body weight(g) at 0 ug/day dose; assay type: functional, tissue-based
Procedure, shortened: (§1)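 Mice aged 20 days at start, dosed sc once daily for 3 days (0.1 mL injections, arachis oil vehicle); vehicle-only control group. Killed 24 h after last dose; body weight recorded; uteri fixed in Bouin's solution 12 h, trimmed of connective tissue, washed with saturated alcoholic LiCl, dried 100 °C for 24 h, then weighed.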

[4] = biological target: T2, Estrogen receptor (Mus musculus); experiment: Uterotrophic effect in mice as uterus dry weight(mg) compared to body weight(g) at 1000 ug/day dose; assay type: functional, tissue-based; procedure, shortened: as §1
[5] = biological target: T2, Estrogen receptor (Mus musculus); experiment: Uterotrophic effect in mice as uterus dry weight(mg) compared to body weight(g) at 24 ug/day dose; assay type: functional, tissue-based; procedure, shortened: as §1
[6] = biological target: T2, Estrogen receptor (Mus musculus); experiment: Uterotrophic effect in mice as uterus dry weight(mg) compared to body weight(g) at 250 ug/day dose; assay type: functional, tissue-based; procedure, shortened: as §1
[7] = biological target: T2, Estrogen receptor (Mus musculus); experiment: Anti-uterotrophic effect in mice as uterus dry weight(mg) compared to body weight(g) at 0 ug/day dose; assay type: functional, tissue-based; procedure, shortened: as §1
[8] = biological target: T2, Estrogen receptor (Mus musculus); experiment: Anti-uterotrophic effect in mice as uterus dry weight(mg) compared to body weight(g) at 100 ug/day dose; assay type: functional, tissue-based; procedure, shortened: as §1
[9] = biological target: T2, Estrogen receptor (Mus musculus); experiment: Anti-uterotrophic effect in mice as uterus dry weight(mg) compared to body weight(g) at 1000 ug/day dose; assay type: functional, tissue-based; procedure, shortened: as §1
[10] = biological target: T2, Estrogen receptor (Mus musculus); experiment: Uterotrophic effect in mice as uterus dry weight(mg) compared to body weight(g) at 80 ug/day dose; assay type: functional, tissue-based; procedure, shortened: as §1
[11] = biological target: T2, Estrogen receptor (Mus musculus); experiment: Uterotrophic effect in mice as uterus dry weight(mg) compared to body weight(g) at 8 ug/day dose; assay type: functional, tissue-based; procedure, shortened: as §1
[12] = biological target: T2, Estrogen receptor (Mus musculus); experiment: Anti-uterotrophic effect in mice as uterus dry weight(mg) compared to body weight(g) at 25 ug/day dose; assay type: functional, tissue-based; procedure, shortened: as §1
[13] = biological target: T2, Estrogen receptor (Mus musculus); experiment: Anti-uterotrophic effect in mice as uterus dry weight(mg) compared to body weight(g) at 250 ug/day dose; assay type: functional, tissue-based; procedure, shortened: as §1
[14] = biological target: T2, Estrogen receptor (Mus musculus); experiment: Anti-uterotrophic effect in mice as uterus dry weight(mg) compared to body weight(g) at 5 ug/day dose; assay type: functional, tissue-based; procedure, shortened: as §1
[15] = biological target: T1, Estrogen receptor (Bos taurus); experiment: Ratio of association constants for estradiol and compound in estrogen receptor binding assay; assay type: protein assay
Mus musculus [16] = organism: Mus musculus; experiment: Inhibition of estrone-stimulated uterine growth in mice at 5 ug
Mus musculus [17] = organism: Mus musculus; experiment: Inhibition of estrone-stimulated uterine growth in mice at 25 ug
Mus musculus [18] = organism: Mus musculus; experiment: Inhibition of estrone-stimulated uterine growth in mice at 100 ug
Mus musculus [19] = organism: Mus musculus; experiment: Inhibition of estrone-stimulated uterine growth in mice at 250 ug
Mus musculus [20] = organism: Mus musculus; experiment: Inhibition of estrone-stimulated uterine growth in mice at 1000 ug
[21] = biological target: T2, Estrogen receptor (Mus musculus); experiment: Uterotrophic effect in mice as uterus dry weight(mg) compared to body weight(g) at 240 ug/day dose; assay type: functional, tissue-based; procedure, shortened: as §1
[22] = biological target: T2, Estrogen receptor (Mus musculus); experiment: Anti-uterotrophic effect in mice as uterus dry weight(mg) compared to body weight(g) at 10 ug/day dose; assay type: functional, tissue-based; procedure, shortened: as §1
[23] = biological target: T2, Estrogen receptor (Mus musculus); experiment: Anti-uterotrophic effect in mice as uterus dry weight(mg) compared to body weight(g) at 2 ug/day dose; assay type: functional, tissue-based; procedure, shortened: as §1
Mus musculus [24] = organism: Mus musculus; experiment: Inhibition of estrone-stimulated uterine growth in mice at 2 ug
Mus musculus [25] = organism: Mus musculus; experiment: Inhibition of estrone-stimulated uterine growth in mice at 10 ug
[26] = biological target: T2, Estrogen receptor (Mus musculus); experiment: Uterotrophic effect in mice as uterus dry weight(mg) compared to body weight(g) at 100 ug/day dose; assay type: functional, tissue-based; procedure, shortened: as §1
[27] = biological target: T2, Estrogen receptor (Mus musculus); experiment: Uterotrophic effect in mice as uterus dry weight(mg) compared to body weight(g) at 20 ug/day dose; assay type: functional, tissue-based; procedure, shortened: as §1
[28] = biological target: T2, Estrogen receptor (Mus musculus); experiment: Uterotrophic effect in mice as uterus dry weight(mg) compared to body weight(g) at 4 ug/day dose; assay type: functional, tissue-based; procedure, shortened: as §1
[29] = biological target: T2, Estrogen receptor (Mus musculus); experiment: Uterotrophic effect in mice as uterus dry weight(mg) compared to body weight(g) at 500 ug/day dose; assay type: functional, tissue-based; procedure, shortened: as §1
[30] = biological target: T2, Estrogen receptor (Mus musculus); experiment: Uterotrophic effect in mice as uterus dry weight(mg) compared to body weight(g) at 10 ug/day dose; assay type: functional, tissue-based; procedure, shortened: as §1
[31] = biological target: T2, Estrogen receptor (Mus musculus); experiment: Uterotrophic effect in mice as uterus dry weight(mg) compared to body weight(g) at 2.5 ug/day dose; assay type: functional, tissue-based; procedure, shortened: as §1
[32] = biological target: T2, Estrogen receptor (Mus musculus); experiment: Uterotrophic effect in mice as uterus dry weight(mg) compared to body weight(g) at 50 ug/day dose; assay type: functional, tissue-based; procedure, shortened: as §1
[33] = biological target: T2, Estrogen receptor (Mus musculus); experiment: Anti-uterotrophic effect in mice as uterus dry weight(mg) compared to body weight(g) at 2.5 ug/day dose; assay type: functional, tissue-based; procedure, shortened: as §1
Mus musculus [34] = organism: Mus musculus; experiment: Inhibition of estrone-stimulated uterine growth in mice at 2.5 ug
[35] = biological target: T2, Estrogen receptor (Mus musculus); experiment: Anti-uterotrophic effect in mice as uterus dry weight(mg) compared to body weight(g) at 500 ug/day dose; assay type: functional, tissue-based; procedure, shortened: as §1
[36] = biological target: T2, Estrogen receptor (Mus musculus); experiment: Uterotrophic effect in mice as uterus dry weight(mg) compared to body weight(g) at 25 ug/day dose; assay type: functional, tissue-based; procedure, shortened: as §1
[37] = biological target: T2, Estrogen receptor (Mus musculus); experiment: Uterotrophic effect in mice as uterus dry weight(mg) compared to body weight(g) at 5 ug/day dose; assay type: functional, tissue-based; procedure, shortened: as §1
[38] = biological target: T2, Estrogen receptor (Mus musculus); experiment: Uterotrophic effect in mice as uterus dry weight(mg) compared to body weight(g) at 2 ug/day dose; assay type: functional, tissue-based; procedure, shortened: as §1
[39] = biological target: T2, Estrogen receptor (Mus musculus); experiment: Anti-uterotrophic effect in mice as uterus dry weight(mg) compared to body weight(g) at 50 ug/day dose; assay type: functional, tissue-based; procedure, shortened: as §1
Mus musculus [40] = organism: Mus musculus; experiment: Inhibition of estrone-stimulated uterine growth in mice at 50 ug
Mus musculus [41] = organism: Mus musculus; experiment: Inhibition of estrone-stimulated uterine growth in mice at 5 ug; remark: listed apart in the source
Mus musculus [42] = organism: Mus musculus; experiment: Inhibition of estrone-stimulated uterine growth in mice at 500 ug

T2 sequence (O08537 whole entry, looked up): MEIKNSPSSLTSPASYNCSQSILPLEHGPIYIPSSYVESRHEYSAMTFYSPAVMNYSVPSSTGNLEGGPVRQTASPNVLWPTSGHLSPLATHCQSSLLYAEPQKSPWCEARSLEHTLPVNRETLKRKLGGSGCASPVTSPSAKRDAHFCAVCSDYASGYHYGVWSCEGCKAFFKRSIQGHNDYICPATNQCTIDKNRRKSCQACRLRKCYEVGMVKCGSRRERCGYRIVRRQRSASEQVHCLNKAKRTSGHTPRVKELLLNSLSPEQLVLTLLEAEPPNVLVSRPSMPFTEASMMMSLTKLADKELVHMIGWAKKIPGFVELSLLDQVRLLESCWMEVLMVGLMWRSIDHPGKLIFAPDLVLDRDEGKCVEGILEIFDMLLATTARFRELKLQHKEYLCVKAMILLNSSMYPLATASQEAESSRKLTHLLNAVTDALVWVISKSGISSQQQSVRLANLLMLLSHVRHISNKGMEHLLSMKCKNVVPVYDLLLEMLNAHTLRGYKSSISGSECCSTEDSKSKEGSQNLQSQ
T2 sequence (P19785 whole entry, looked up): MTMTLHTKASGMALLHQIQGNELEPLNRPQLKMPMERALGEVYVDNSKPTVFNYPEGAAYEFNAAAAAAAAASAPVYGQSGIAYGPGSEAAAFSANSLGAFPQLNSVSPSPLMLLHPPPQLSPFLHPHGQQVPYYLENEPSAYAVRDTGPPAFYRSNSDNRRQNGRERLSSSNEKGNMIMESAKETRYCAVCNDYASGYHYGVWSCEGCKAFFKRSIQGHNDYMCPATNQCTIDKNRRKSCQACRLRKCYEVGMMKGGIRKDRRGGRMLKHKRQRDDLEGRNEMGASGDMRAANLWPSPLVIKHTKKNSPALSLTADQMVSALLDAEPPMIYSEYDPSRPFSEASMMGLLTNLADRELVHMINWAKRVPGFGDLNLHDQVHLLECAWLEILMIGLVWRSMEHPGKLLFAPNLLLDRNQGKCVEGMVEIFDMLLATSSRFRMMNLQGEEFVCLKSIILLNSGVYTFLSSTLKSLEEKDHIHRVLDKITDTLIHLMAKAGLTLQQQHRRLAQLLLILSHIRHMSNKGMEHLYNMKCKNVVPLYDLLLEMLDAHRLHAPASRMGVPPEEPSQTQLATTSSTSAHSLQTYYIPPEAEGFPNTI

Ka [1] | RA [2] | RAC [15] | Structure (SMILES) | Effect [3] | Effect [6] | Effect [7] | Effect [8] | Effect [12] | Effect [13] | Effect [14] | Inhibition (Mus musculus [17]) | Inhibition (Mus musculus [18]) | Effect [22] | Inhibition (Mus musculus [25]) | Effect [26] | Effect [29] | other results
6.7e+07 M⁻¹ | 0.01 | 0.0093 | CC(C)(c1cccc(O)c1)C(C)(C)c1cccc(O)c1 | 9.2 | 14.6 | 11.2 | 20.4 | 28.7 | 19.4 | 33.9 | 43.2% | 70.3% | – | – | – | – | Effect [4]: 13.4; Effect [5]: 15.7; Effect [9]: 23.4; Effect [10]: 15.4; Effect [11]: 9.8; Inhibition (Mus musculus [16]): 26.5%; Inhibition (Mus musculus [19]): 73.6%; Inhibition (Mus musculus [20]): 60.5%
4.8e+07 M⁻¹ | 0.005 | 0.0046 | CCC(CC)(c1ccc(O)cc1)C(CC)(CC)c1ccc(O)cc1 | 9.2 | – | 14 | – | 36.4 | 43.2 | – | 2.2% | – | 34.6 | 10.3% | – | – | Effect [5]: 23.6; Effect [21]: 43.7; Effect [23]: 31.3; Effect [10]: 31.9; Effect [11]: 15.3; Inhibition (Mus musculus [24]): 24.6%
2.8e+07 M⁻¹ | 0.0042 | 0.0039 | CCC(CC)(c1cccc(O)c1)C(CC)(CC)c1cccc(O)c1 | 15.4 | – | 15.6 | – | 38 | 42.9 | – | – | – | 32.8 | 23% | 52.7 | 52.4 | Effect [27]: 35.8; Effect [28]: 23.1; Effect [23]: 27.4; Inhibition (Mus musculus [24]): 47%
1.5e+06 M⁻¹ | 0.00023 | 0.00021 | CC(=O)Oc1ccc(C(C)(C)C(C)(C)c2ccc(OC(C)=O)c(OC(C)=O)c2)cc1OC(C)=O | 11.4 | 14.2 | 12.6 | 41.6 | 37.8 | – | – | 13.5% | 0.3% | 37.8 | 13.3% | – | – | Effect [30]: 13.8; Effect [31]: 13.8; Effect [32]: 13.6; Effect [33]: 36.4; Inhibition (Mus musculus [34]): 18.3%
290000 M⁻¹ | 4.3e-05 | 4e-05 | CC(C)(c1cc(O)cc(O)c1)C(C)(C)c1cc(O)cc(O)c1 | 9.6 | – | 11.3 | 40.4 | – | – | – | – | – | 30.6 | 11.7% | 8.5 | 14.3 | Effect [35]: 38.9; Effect [36]: 9.4; Effect [37]: 9
1.8e+07 M⁻¹ | 0.0027 | 0.0025 | CCC(C)(c1ccc(O)cc1)C(C)(CC)c1ccc(O)cc1 (stereo not given) | 15.4 | 50.1 | 14 | 38.2 | 34 | – | – | 13.1% | – | 34.6 | 10.4% | – | – | Effect [30]: 34.7; Effect [35]: 42.2; Effect [38]: 24.6; Effect [32]: 39.1
4e+07 M⁻¹ | 0.006 | 0.0056 | CC(C)(c1ccc(O)c(O)c1)C(C)(C)c1ccc(O)c(O)c1 | 9.6 | – | 15.7 | 28.4 | 35 | – | 38.6 | 21.5% | 45.5% | – | – | 10 | 12.5 | Effect [36]: 8.9; Effect [37]: 9.7; Effect [39]: 32.8; Inhibition (Mus musculus [16]): 6.8%; Inhibition (Mus musculus [40]): 30.4%
7.3e+07 M⁻¹ | 0.011 | 0.01 | CC(C)(c1ccc(O)cc1)C(C)(C)c1ccc(O)cc1 | 9.2 | 13.3 | 11.2 | 19.4 | 28 | 19.3 | 37.3 | 45.4% | 73.5% | – | – | – | – | Effect [4]: 14.3; Effect [5]: 15.7; Effect [9]: 24.4; Effect [10]: 15.8; Effect [11]: 10.6; Inhibition (Mus musculus [41]): 15.4%; Inhibition (Mus musculus [19]): 73.5%; Inhibition (Mus musculus [20]): 57.3%
480000 M⁻¹ | 7.1e-05 | 6.6e-05 | CC(=O)Oc1cc(OC(C)=O)cc(C(C)(C)C(C)(C)c2cc(OC(C)=O)cc(OC(C)=O)c2)c1 | 11.4 | 11.3 | 12.6 | 41.3 | 39 | – | – | 9.1% | 1.6% | 37.5 | 14.4% | – | – | Effect [30]: 12.1; Effect [31]: 11.1; Effect [32]: 14.1; Effect [33]: 39.1; Inhibition (Mus musculus [34]): 8.9%
3.5e+08 M⁻¹ | 0.052 | 0.048 | CCC(c1cccc(O)c1)C(CC)c1cccc(O)c1 (stereo not given) | – | – | – | – | – | – | – | – | – | – | – | – | – | –
2.1e+07 M⁻¹ | 0.0031 | 0.0029 | CC(C)(c1ccc(F)c(O)c1)C(C)(C)c1ccc(F)c(O)c1 | 15.4 | – | 15.7 | 27.3 | 35.2 | – | 36.1 | 20.9% | 53.1% | – | – | 16.7 | 21.4 | Effect [35]: 25.2; Effect [27]: 16.7; Effect [28]: 17.8; Inhibition (Mus musculus [16]): 17.2%; Inhibition (Mus musculus [42]): 61.5%
